Key:
Cytochrome P450 2C9 = Cytochrome P450 2C9 (Homo sapiens, UniProt P11712); assay: Time-dependent inhibition of human CYP2C9; type: ADME
Cytochrome P450 3A4 [1] = target: T1, Cytochrome P450 3A4 (Homo sapiens, UniProt P08684); assay: Time-dependent inhibition of human CYP3A4 using midazolam as substrate; type: ADME
Cytochrome P450 2D6 = Cytochrome P450 2D6 (Homo sapiens, UniProt P10635); assay: Time-dependent inhibition of human CYP2D6; type: ADME
[2] = MRT in CD(SD) rat at 3 mg/kg, po; type: ADME, organism-based; details: in vivo
[3] = Inhibition of GAL4-fused mouse LXR transcriptional activity expressed in CHOK1 cells after 2 days by luciferase reporter gene assay; type: cell-based; details: CHO-K1, 48 h
[4] = Oral bioavailability in CD(SD) rat at 3 mg/kg; type: ADME, organism-based; details: in vivo
Mus musculus = assay: Anti-inflammatory activity in orally dosed C57BL/6 mouse model of MOG (35 to 55 residues)/pertussis toxin/anti-CD3 antibody-induced experimental allergic encephalomyelitis assessed as inhibition of IL17 production measured 8 hrs after post dose by ELISA; type: functional
Summary of the method: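 Female C57BL/6 mice immunized subcutaneously at two back sites (75 μg MOG35–55 per site; peptide at 3 mg/mL in D-PBS emulsified 1:1 with complete Freund's adjuvant), plus intraperitoneal pertussis toxin 0.2 μg on days 1 and 3. Day 5: anti-CD3 1 μg i.v. Oral dosing 3 h or 8 h before anti-CD3, 5 mice/group. Blood taken 2 h post-anti-CD3; plasma IL-17A measured by ELISA.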

Cytochrome P450 1A2 = target: T2, Cytochrome P450 1A2 (Homo sapiens, UniProt P05177); assay: Time-dependent inhibition of human CYP1A2; type: ADME
T2 sequence (P05177 whole entry): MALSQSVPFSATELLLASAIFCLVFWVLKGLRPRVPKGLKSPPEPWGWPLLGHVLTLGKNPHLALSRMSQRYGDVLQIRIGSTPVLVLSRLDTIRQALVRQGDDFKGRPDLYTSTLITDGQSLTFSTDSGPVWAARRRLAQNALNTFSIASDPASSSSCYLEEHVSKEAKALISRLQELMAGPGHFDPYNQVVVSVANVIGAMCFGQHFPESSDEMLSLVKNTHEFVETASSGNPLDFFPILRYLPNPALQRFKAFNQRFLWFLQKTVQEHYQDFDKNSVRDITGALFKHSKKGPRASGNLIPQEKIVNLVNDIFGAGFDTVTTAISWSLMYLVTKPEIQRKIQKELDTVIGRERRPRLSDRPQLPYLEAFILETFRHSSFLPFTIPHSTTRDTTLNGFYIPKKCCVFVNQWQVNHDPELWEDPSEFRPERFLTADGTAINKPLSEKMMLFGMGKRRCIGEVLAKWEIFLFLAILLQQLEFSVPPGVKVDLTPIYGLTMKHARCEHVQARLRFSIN

[5] = target: T3, Peroxisome proliferator-activated receptor gamma (Homo sapiens, UniProt P37231); assay: Inhibition of GAL4-fused human PPARgamma transcriptional activity expressed in CHOK1 cells after 2 days by luciferase reporter gene assay; type: cell-based
T3 sequence (P37231 whole entry): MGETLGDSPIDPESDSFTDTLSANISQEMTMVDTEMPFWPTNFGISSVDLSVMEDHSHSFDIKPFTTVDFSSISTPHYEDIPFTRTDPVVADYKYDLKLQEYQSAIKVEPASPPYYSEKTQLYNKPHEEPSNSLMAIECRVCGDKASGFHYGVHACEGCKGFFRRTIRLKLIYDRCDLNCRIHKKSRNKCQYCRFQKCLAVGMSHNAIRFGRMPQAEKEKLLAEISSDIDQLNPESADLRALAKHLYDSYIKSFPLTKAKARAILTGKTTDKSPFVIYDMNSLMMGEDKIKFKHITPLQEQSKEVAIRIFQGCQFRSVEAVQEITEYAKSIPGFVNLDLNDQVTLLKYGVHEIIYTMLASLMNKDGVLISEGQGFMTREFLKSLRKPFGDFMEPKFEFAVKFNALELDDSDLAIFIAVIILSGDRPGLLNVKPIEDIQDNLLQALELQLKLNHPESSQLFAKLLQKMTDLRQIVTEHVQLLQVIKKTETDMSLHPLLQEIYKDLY

[6] = AUC in CD(SD) rat at 3 mg/kg, po; type: ADME, organism-based; details: in vivo
Cytochrome P450 3A4 [7] = target: T1, Cytochrome P450 3A4; assay: Time-dependent inhibition of human CYP3A4 using testosterone as substrate; type: ADME
[8] = Total body clearance in CD(SD) rat at 1 mg/kg, iv; type: ADME, organism-based; details: in vivo

T1 sequence (P08684 whole entry): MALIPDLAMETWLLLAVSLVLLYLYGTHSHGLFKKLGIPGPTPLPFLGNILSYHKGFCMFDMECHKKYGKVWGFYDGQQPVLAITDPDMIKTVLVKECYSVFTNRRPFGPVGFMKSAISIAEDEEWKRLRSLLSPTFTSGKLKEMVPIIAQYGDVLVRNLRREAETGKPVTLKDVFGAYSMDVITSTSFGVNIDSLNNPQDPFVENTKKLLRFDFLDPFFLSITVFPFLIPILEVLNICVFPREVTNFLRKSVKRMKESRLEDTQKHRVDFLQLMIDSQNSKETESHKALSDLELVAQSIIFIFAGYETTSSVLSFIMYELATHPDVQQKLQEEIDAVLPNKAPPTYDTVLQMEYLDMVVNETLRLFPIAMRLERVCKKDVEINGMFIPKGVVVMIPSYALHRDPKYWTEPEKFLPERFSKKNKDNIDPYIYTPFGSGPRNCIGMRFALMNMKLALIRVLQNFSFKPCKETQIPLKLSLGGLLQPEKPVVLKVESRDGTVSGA
Chain of Cytochrome P450 2C9 (P11712 whole entry): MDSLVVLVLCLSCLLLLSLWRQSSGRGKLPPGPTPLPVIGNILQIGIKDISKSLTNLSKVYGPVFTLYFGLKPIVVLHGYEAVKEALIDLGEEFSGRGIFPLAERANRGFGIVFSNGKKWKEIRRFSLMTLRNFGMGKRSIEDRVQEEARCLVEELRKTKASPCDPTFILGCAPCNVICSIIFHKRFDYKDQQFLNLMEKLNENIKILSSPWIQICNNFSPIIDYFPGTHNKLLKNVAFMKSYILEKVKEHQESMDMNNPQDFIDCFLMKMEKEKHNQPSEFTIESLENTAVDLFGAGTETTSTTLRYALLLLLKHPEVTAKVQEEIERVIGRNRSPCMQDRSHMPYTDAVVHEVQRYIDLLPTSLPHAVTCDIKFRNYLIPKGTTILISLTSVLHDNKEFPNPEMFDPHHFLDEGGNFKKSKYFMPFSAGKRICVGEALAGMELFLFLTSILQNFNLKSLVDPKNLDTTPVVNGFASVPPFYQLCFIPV
Chain of Cytochrome P450 2D6 (P10635 whole entry): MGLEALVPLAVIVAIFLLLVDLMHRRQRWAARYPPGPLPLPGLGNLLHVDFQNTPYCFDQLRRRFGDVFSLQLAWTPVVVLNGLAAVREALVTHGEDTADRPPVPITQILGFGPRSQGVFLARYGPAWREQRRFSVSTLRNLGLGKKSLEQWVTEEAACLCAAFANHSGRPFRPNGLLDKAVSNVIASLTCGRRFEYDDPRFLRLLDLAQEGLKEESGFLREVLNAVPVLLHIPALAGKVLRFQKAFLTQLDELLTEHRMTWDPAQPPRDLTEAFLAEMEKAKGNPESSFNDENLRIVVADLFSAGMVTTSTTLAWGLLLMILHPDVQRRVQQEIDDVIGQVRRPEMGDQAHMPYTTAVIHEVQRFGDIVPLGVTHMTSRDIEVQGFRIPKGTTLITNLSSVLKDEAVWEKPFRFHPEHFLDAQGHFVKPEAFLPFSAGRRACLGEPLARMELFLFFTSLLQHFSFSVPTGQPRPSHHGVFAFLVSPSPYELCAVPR

CC(C)(C)Cc1cc(-c2onc([C@@H](CCC(=O)[O-])CC(=O)Nc3ccc(Cl)cc3Cl)c2C2CC2)no1.[Na+]
IC50 (Cytochrome P450 2C9): > 50 µM
IC50 (Cytochrome P450 3A4 [1]): > 50 µM
IC50 (Cytochrome P450 2D6): > 50 µM
MRT [2]: 4.9 h
EC50 [3]: > 20 µM
bioavailability [4]: 72%
Activity (Mus musculus): Dose-dependent effect
ED50 (Mus musculus; C57BL/6, po): 3 mg/kg
IC50 (Cytochrome P450 1A2): > 50 µM
EC50 [5]: > 20 µM
AUC [6]: 15 µM·h
IC50 (Cytochrome P450 3A4 [7]): > 50 µM
clearance [8]: 4.17 mL/min/kg

— ChEMBL document CHEMBL4480411, “Discovery of Second Generation RORγ Inhibitors Composed of an Azole Scaffold” (J Med Chem, 2019)
